Blank lines part the entries; values can stand above or below the compound they belong to.
What was measured:
Brain [1] = experiment: Biodistribution in ddY mouse brain at 13.2 to 20.6 kBq, iv measured at 10 mins by gamma counting analysis; format: ADME, organism-based; conditions: in vivo
In short: (§1)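 Male ddY mice, 5 weeks old, received the 125I-labelled tracer (13.2–20.6 kBq) intravenously in the tail vein, in 100 µL saline containing ethanol. Animals were sacrificed at 2, 10, 30 and 60 min. Tissue radioactivity is expressed as %ID/g, mean (SD) of 5 animals.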

Liver [2] = experiment: Biodistribution in ddY mouse liver at 13.2 to 20.6 kBq, iv measured at 30 mins by gamma counting analysis; format: ADME, organism-based; conditions: in vivo, 0.5 h; in short: as §1
Brain [3] = experiment: Biodistribution in ddY mouse brain at 13.2 to 20.6 kBq, iv measured at 60 mins by gamma counting analysis; format: ADME, organism-based; conditions: in vivo, 1 h; in short: as §1
Spleen [4] = experiment: Biodistribution in ddY mouse spleen at 13.2 to 20.6 kBq, iv measured at 10 mins by gamma counting analysis; format: ADME, organism-based; conditions: in vivo; in short: as §1
Intestine [5] = experiment: Biodistribution in ddY mouse intestine at 13.2 to 20.6 kBq, iv measured at 60 mins by gamma counting analysis; format: ADME, organism-based; conditions: in vivo, 1 h; in short: as §1
Kidney [6] = experiment: Biodistribution in ddY mouse kidney at 13.2 to 20.6 kBq, iv measured at 2 mins by gamma counting analysis; format: ADME, organism-based; conditions: in vivo; in short: as §1
Brain [7] = experiment: Biodistribution in ddY mouse brain at 13.2 to 20.6 kBq, iv measured at 2 mins by gamma counting analysis; format: ADME, organism-based; conditions: in vivo; in short: as §1
Pancreas [8] = experiment: Biodistribution in ddY mouse pancreas at 13.2 to 20.6 kBq, iv measured at 2 mins by gamma counting analysis; format: ADME, organism-based; conditions: in vivo; in short: as §1
Stomach [9] = experiment: Biodistribution in ddY mouse stomach at 13.2 to 20.6 kBq, iv measured per organ at 60 mins by gamma counting analysis; format: ADME, organism-based; conditions: in vivo, 1 h
In short: (§2)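 Male ddY mice, 5 weeks old, were injected in the tail vein with the 125I tracer (13.2–20.6 kBq) in 100 µL saline containing ethanol. Sacrifice at 2, 10, 30 and 60 min. Stomach radioactivity is expressed as %ID per whole organ, mean (SD) of 5 animals.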

Intestine [10] = experiment: Biodistribution in ddY mouse intestine at 13.2 to 20.6 kBq, iv measured at 10 mins by gamma counting analysis; format: ADME, organism-based; conditions: in vivo; in short: as §1
Liver [11] = experiment: Biodistribution in ddY mouse liver at 13.2 to 20.6 kBq, iv measured at 60 mins by gamma counting analysis; format: ADME, organism-based; conditions: in vivo, 1 h; in short: as §1
Brain [12] = experiment: Biodistribution in ddY mouse brain at 13.2 to 20.6 kBq, iv measured at 30 mins by gamma counting analysis; format: ADME, organism-based; conditions: in vivo, 0.5 h; in short: as §1
Kidney [13] = experiment: Biodistribution in ddY mouse kidney at 13.2 to 20.6 kBq, iv measured at 60 mins by gamma counting analysis; format: ADME, organism-based; conditions: in vivo, 1 h; in short: as §1
Blood [14] = experiment: Biodistribution in ddY mouse blood at 13.2 to 20.6 kBq, iv measured at 60 mins by gamma counting analysis; format: ADME, organism-based; conditions: in vivo, 1 h; in short: as §1
Pancreas [15] = experiment: Biodistribution in ddY mouse pancreas at 13.2 to 20.6 kBq, iv measured at 60 mins by gamma counting analysis; format: ADME, organism-based; conditions: in vivo, 1 h; in short: as §1
Lung [16] = experiment: Biodistribution in ddY mouse lung at 13.2 to 20.6 kBq, iv measured at 60 mins by gamma counting analysis; format: ADME, organism-based; conditions: in vivo, 1 h; in short: as §1
[17] = 1-Octanol-PBS buffer partition coefficient, log P of the compound at 0.37 MBq after 2 mins by gamma counting analysis; format: physicochemical
Pancreas [18] = experiment: Biodistribution in ddY mouse pancreas at 13.2 to 20.6 kBq, iv measured at 30 mins by gamma counting analysis; format: ADME, organism-based; conditions: in vivo, 0.5 h; in short: as §1
Stomach [19] = experiment: Biodistribution in ddY mouse stomach at 13.2 to 20.6 kBq, iv measured per organ at 30 mins by gamma counting analysis; format: ADME, organism-based; conditions: in vivo, 0.5 h; in short: as §2
Brain [20] = experiment: Ratio of drug level in ddY mouse brain at 13.2 to 20.6 kBq, iv measured at 2 mins to drug level in ddY mouse brain at 13.2 to 20.6 kBq, iv measured at 60 mins; format: ADME, organism-based; conditions: in vivo
In short: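 Tail-vein injection of the 125I tracer (13.2–20.6 kBq, saline with ethanol) into male 5-week-old ddY mice. The ratio is brain uptake (%ID/g) at 2 min divided by brain uptake at 60 min, from groups of 5 animals.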

Spleen [21] = experiment: Biodistribution in ddY mouse spleen at 13.2 to 20.6 kBq, iv measured at 2 mins by gamma counting analysis; format: ADME, organism-based; conditions: in vivo; in short: as §1
Pancreas [22] = experiment: Biodistribution in ddY mouse pancreas at 13.2 to 20.6 kBq, iv measured at 10 mins by gamma counting analysis; format: ADME, organism-based; conditions: in vivo; in short: as §1
Liver [23] = experiment: Biodistribution in ddY mouse liver at 13.2 to 20.6 kBq, iv measured at 2 mins by gamma counting analysis; format: ADME, organism-based; conditions: in vivo; in short: as §1
Spleen [24] = experiment: Biodistribution in ddY mouse spleen at 13.2 to 20.6 kBq, iv measured at 30 mins by gamma counting analysis; format: ADME, organism-based; conditions: in vivo, 0.5 h; in short: as §1
Intestine [25] = experiment: Biodistribution in ddY mouse intestine at 13.2 to 20.6 kBq, iv measured at 30 mins by gamma counting analysis; format: ADME, organism-based; conditions: in vivo, 0.5 h; in short: as §1
Lung [26] = experiment: Biodistribution in ddY mouse lung at 13.2 to 20.6 kBq, iv measured at 2 mins by gamma counting analysis; format: ADME, organism-based; conditions: in vivo; in short: as §1
Stomach [27] = experiment: Biodistribution in ddY mouse stomach at 13.2 to 20.6 kBq, iv measured per organ at 2 mins by gamma counting analysis; format: ADME, organism-based; conditions: in vivo; in short: as §2
Lung [28] = experiment: Biodistribution in ddY mouse lung at 13.2 to 20.6 kBq, iv measured at 10 mins by gamma counting analysis; format: ADME, organism-based; conditions: in vivo; in short: as §1
Stomach [29] = experiment: Biodistribution in ddY mouse stomach at 13.2 to 20.6 kBq, iv measured per organ at 10 mins by gamma counting analysis; format: ADME, organism-based; conditions: in vivo; in short: as §2
Lung [30] = experiment: Biodistribution in ddY mouse lung at 13.2 to 20.6 kBq, iv measured at 30 mins by gamma counting analysis; format: ADME, organism-based; conditions: in vivo, 0.5 h; in short: as §1
Heart [31] = experiment: Biodistribution in ddY mouse heart at 13.2 to 20.6 kBq, iv measured at 10 mins by gamma counting analysis; format: ADME, organism-based; conditions: in vivo; in short: as §1
Heart [32] = experiment: Biodistribution in ddY mouse heart at 13.2 to 20.6 kBq, iv measured at 30 mins by gamma counting analysis; format: ADME, organism-based; conditions: in vivo, 0.5 h; in short: as §1
Blood [33] = experiment: Biodistribution in ddY mouse blood at 13.2 to 20.6 kBq, iv measured at 10 mins by gamma counting analysis; format: ADME, organism-based; conditions: in vivo; in short: as §1
Intestine [34] = experiment: Biodistribution in ddY mouse intestine at 13.2 to 20.6 kBq, iv measured at 2 mins by gamma counting analysis; format: ADME, organism-based; conditions: in vivo; in short: as §1
Brain [35] = experiment: Drug uptake in gray matter of alzheimer disease patient brain at 92.5 kBq after 1 hr by autoradiographic analysis; format: ADME, tissue-based; conditions: human, in vitro
In short: (§3)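 Postmortem AD brain (person), 6 µm paraffin sections, deparaffinized in xylene and a graded ethanol series. Sections were incubated with the 125I tracer (92.5 kBq/100 µL) for 1 h at room temperature, then dipped in 50% EtOH for 2 h and rinsed in water. Imaging plates were exposed overnight. Adjacent sections were immunostained with AT8 (phospho-tau) and BC05 (Abeta1-42).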

Blood [36] = experiment: Biodistribution in ddY mouse blood at 13.2 to 20.6 kBq, iv measured at 30 mins by gamma counting analysis; format: ADME, organism-based; conditions: in vivo, 0.5 h; in short: as §1
Brain [37] = experiment: Drug uptake in human brain at 92.5 kBq after 1 hr by autoradiographic analysis; format: ADME, tissue-based
Heart [38] = experiment: Biodistribution in ddY mouse heart at 13.2 to 20.6 kBq, iv measured at 60 mins by gamma counting analysis; format: ADME, organism-based; conditions: in vivo, 1 h; in short: as §1
Spleen [39] = experiment: Biodistribution in ddY mouse spleen at 13.2 to 20.6 kBq, iv measured at 60 mins by gamma counting analysis; format: ADME, organism-based; conditions: in vivo, 1 h; in short: as §1
Liver [40] = experiment: Biodistribution in ddY mouse liver at 13.2 to 20.6 kBq, iv measured at 10 mins by gamma counting analysis; format: ADME, organism-based; conditions: in vivo; in short: as §1
Brain [41] = experiment: Drug uptake in white matter of alzheimer disease patient brain at 92.5 kBq after 1 hr by autoradiographic analysis; format: ADME, tissue-based; conditions: human, in vitro; in short: as §3
Kidney [42] = experiment: Biodistribution in ddY mouse kidney at 13.2 to 20.6 kBq, iv measured at 10 mins by gamma counting analysis; format: ADME, organism-based; conditions: in vivo; in short: as §1
Kidney [43] = experiment: Biodistribution in ddY mouse kidney at 13.2 to 20.6 kBq, iv measured at 30 mins by gamma counting analysis; format: ADME, organism-based; conditions: in vivo, 0.5 h; in short: as §1
Blood [44] = experiment: Biodistribution in ddY mouse blood at 13.2 to 20.6 kBq, iv measured at 2 mins by gamma counting analysis; format: ADME, organism-based; conditions: in vivo; in short: as §1
Heart [45] = experiment: Biodistribution in ddY mouse heart at 13.2 to 20.6 kBq, iv measured at 2 mins by gamma counting analysis; format: ADME, organism-based; conditions: in vivo; in short: as §1
Brain [46] = experiment: Ratio of drug level in mouse brain measured at 2.5 mins to drug level in mouse brain measured at 20 mins; format: ADME, tissue-based; conditions: in vivo
Brain [47] = experiment: Ratio of drug level in ddY mouse brain at 64.5 kBq, iv measured at 2 mins to drug level in ddY mouse brain at 64.5 kBq, iv measured at 60 mins; format: ADME, organism-based; conditions: in vivo

- Drug uptake (Brain [1]): 1.61 % ID/g
- Drug uptake (Liver [2]): 14.9 % ID/g
- Drug uptake (Brain [3]): 0.33 % ID/g
- Drug uptake (Spleen [4]): 3.69 % ID/g
- Drug uptake (Intestine [5]): 26.5 % ID/g
- Drug uptake (Kidney [6]): 11.7 % ID/g
- Drug uptake (Brain [7]): 3.28 % ID/g
- Drug uptake (Pancreas [8]): 5.4 % ID/g
- Drug uptake (Stomach [9]): 3.56 %ID
- Drug uptake (Intestine [10]): 9.22 % ID/g
- Drug uptake (Liver [11]): 10.1 % ID/g
- Drug uptake (Brain [12]): 0.68 % ID/g
- Drug uptake (Kidney [13]): 2.26 % ID/g
- Drug uptake (Blood [14]): 1.28 % ID/g
- Drug uptake (Pancreas [15]): 0.89 % ID/g
- Drug uptake (Lung [16]): 1.39 % ID/g
- logP at 2 min [17]: 2.23
- Drug uptake (Pancreas [18]): 1.67 % ID/g
- Drug uptake (Stomach [19]): 3.83 %ID
- Ratio (Brain [20]): 9.94
- Drug uptake (Spleen [21]): 3.48 % ID/g
- Drug uptake (Pancreas [22]): 3.31 % ID/g
- Drug uptake (Liver [23]): 17.4 % ID/g
- Drug uptake (Spleen [24]): 2.66 % ID/g
- Drug uptake (Intestine [25]): 18.2 % ID/g
- Drug uptake (Lung [26]): 7.39 % ID/g
- Drug uptake (Stomach [27]): 1.67 %ID
- Drug uptake (Lung [28]): 3.98 % ID/g
- Drug uptake (Stomach [29]): 2.82 %ID
- Drug uptake (Lung [30]): 2.2 % ID/g
- Drug uptake (Heart [31]): 3.46 % ID/g
- Drug uptake (Heart [32]): 2 % ID/g
- Drug uptake (Blood [33]): 3.24 % ID/g
- Drug uptake (Intestine [34]): 3.11 % ID/g
- Drug uptake (Brain [35]): Active
- Drug uptake (Blood [36]): 1.88 % ID/g
- Drug uptake (Brain [37]): Not Active
- Drug uptake (Heart [38]): 1.12 % ID/g
- Drug uptake (Spleen [39]): 1.42 % ID/g
- Drug uptake (Liver [40]): 19.2 % ID/g
- Drug uptake (Brain [41]): Not Active
- Drug uptake (Kidney [42]): 7.28 % ID/g
- Drug uptake (Kidney [43]): 4.32 % ID/g
- Drug uptake (Blood [44]): 3.83 % ID/g
- Drug uptake (Heart [45]): 8.56 % ID/g
Compound: CN(C)c1ccc(/C=C/c2nc3ccc([125I])cc3[nH]2)cc1

- Ratio (Brain [46]): 2.92
Compound: [18F]CCC1CCN(c2ccn3c(n2)nc2ccccc23)CC1

- Ratio (Brain [47]): 1.69
Compound: CN(C)c1ccc(/N=N/c2nc3ccc(OCCOCCOCC[18F])cc3s2)cc1
